# HCV NS3 hel inh = HCV NS3 helicase inhibition; NS3 helicase DNA unwinding, Cy5 molecular beacon fluorescence; inhibition, % at 10.9 µM; actives 0.56% (n = 290,000); AID 1800;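 active = inhibition above the mean of all tested compounds plus 3 SD, set per campaign, cut at about 35% in these data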;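 note: 0% = DMSO wells and 100% = thioflavine S control wells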
#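 Measured by: Cy5 fluorescence, 0 and 60 min reads / Assay system: NS3 helicase fragment of HCV / Control set: low DMSO, high thioflavine S at 110 µM / Times: 1 h reaction at 25 °C, ATP-initiated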
# ZTA DNA inh = counter-screen for EBNA-1 inhibitors: inhibitors of Epstein-Barr virus ZTA; ZTA-DNA binding, fluorescence polarization; inhibition, % at 11 µM; actives 0.15% (n = 320,000); in the data active = inhibition above about 33%
# Target sequence (P03206 whole entry, looked up): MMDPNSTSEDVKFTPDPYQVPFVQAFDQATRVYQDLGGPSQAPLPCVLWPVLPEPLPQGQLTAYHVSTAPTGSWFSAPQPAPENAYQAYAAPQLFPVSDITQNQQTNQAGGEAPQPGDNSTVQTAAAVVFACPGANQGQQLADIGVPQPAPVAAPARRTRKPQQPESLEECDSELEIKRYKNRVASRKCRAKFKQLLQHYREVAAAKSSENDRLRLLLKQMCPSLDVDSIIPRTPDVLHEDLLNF
# HCV core dimer = HCV core protein dimerization inhibition | TR-FRET GST/Flag-core106 dimerization, 1536-well | inhibition, % at 5 µM | actives 0.33% (n = 300,000);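 active = inhibition above the mean of all tested compounds plus 3 SD, set per screening campaign, cut at about 45% in these data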
#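 Material: GST/Flag-tagged HCV core106 proteins. Incubation: 4 h, 22.5 °C incubation. Read-out basis: inhibition (%) from 671 over 617 nm ratio. Measured by: TR-FRET, excitation 340 nm, emission 617 and 671 nm.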
# EBNA-1 inh = blocks EBNA-1 binding to DNA | EBNA-1 DNA binding, fluorescence polarization | inhibition, % at 14.8 µM | actives 0.34% (n = 300,000); in the data active = inhibition above about 28%
# SUMO HTRF inh = inhibitors of human SUMOylation (UBC9). P63279. inhibition, % at 35 µM. HTRF SUMOylation assay, SAE1/SAE2 + UBC9, in vitro. actives 0.36% (n = 290,000); in the data active = inhibition above about 50%, passing the limit was not always enough
# Target sequence (P63279 whole entry, looked up): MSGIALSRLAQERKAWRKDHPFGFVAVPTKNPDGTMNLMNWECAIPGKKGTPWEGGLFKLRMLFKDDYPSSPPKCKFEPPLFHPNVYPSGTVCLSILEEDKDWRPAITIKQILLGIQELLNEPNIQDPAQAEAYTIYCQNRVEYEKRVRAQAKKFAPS
# EBNA-1 inh conf = EBNA-1 (EBV) inhibition, confirmation; shares compounds with EBNA-1 inh; Recombinant EBNA-1 DBD, Cy5-DNA fluorescence polarization; inhibition, % at 14.8 µM; actives 35% (n = 830); AID 2292;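 active = mean inhibition across replicates above a set limit taken from the earlier primary screen, cut at about 28% in these data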;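 note: plate controls were EBNA-1 protein with DMSO for no effect and wells lacking EBNA-1 for full effect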
# ZTA counter trip = counter-screen for EBNA-1 inhibitors: Epstein-Barr virus ZTA inhibitors, triplicate; shares compounds with EBNA-1 inh; Zta-ZRE DNA binding, Cy5 fluorescence polarization; inhibition, % at 11.1 µM; 830 tested, under 10 active;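 active = mean inhibition over triplicates above a set limit taken from the primary EBNA-1 screen, cut at about 37% in these data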;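 note: purified full length Zta protein with Cy5 labeled ZRE DNA probe; 0% = Zta with DMSO and 100% = wells lacking Zta protein; inhibitors lower polarization by freeing the labeled DNA probe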
# The depositor's hits bear a star; . = no result given. This is a sample that favours compounds with a hit; in the whole collection about 1.4% have one here.
SMILES,HCV NS3 hel inh,ZTA DNA inh,HCV core dimer,EBNA-1 inh,SUMO HTRF inh,EBNA-1 inh conf,ZTA counter trip
O=C(CSc1nnc(-c2ccc(O)cc2)n1Cc1ccco1)c1cccs1,3,-5,5,-31,27,.,.
CCOc1ccccc1N(CC(=O)Nc1ccc(OC)cc1)S(=O)(=O)c1ccccc1,-2,-12,14,28*,10,-3,-3
CC1=NN(C(N)=S)C(=O)C1N=Nc1ccc(O)cc1 (stereo not drawn),-4,.,.,.,9,.,.
CCOC(=O)c1cnc(SCc2nc(N)nc(Nc3ccc(F)cc3)n2)nc1N,-61,9,-2,49*,15,-8,-9
CO/N=C(/c1nonc1N)N1CCN(c2ccc([N+](=O)[O-])cc2)CC1,-4,-3,-3,33*,-12,7,1
Cc1ccnc(NC(=O)CCC(=O)c2cccs2)c1,.,-8,15,-14,.,.,.
Cc1csc(NC(=O)CCC(=O)N(CC(=O)NC2CCCCC2)c2ccccc2)n1,-5,11,10,8,16,.,.
CCC1CCC(c2nnc(-c3ccc([N+](=O)[O-])cc3)o2)CC1 (stereo not drawn),2,10,9,6,-6,.,.
CCOC(=O)c1oc2ccccc2c1NC(=O)c1ccc(S(=O)(=O)N(C)C)cc1,-8,-7,2,47*,-6,52*,6
CCOC(=O)c1ccc(N2CCN(c3ccccc3F)CC2)c(NC(=O)Nc2ccccc2)c1,0,-7,14,2,-9,.,.
COc1ccc(NC(=S)NNC(=S)Nc2cccc(C(F)(F)F)c2)cc1,-22,-4,4,169*,-13,83*,1
CN(C(=O)c1ccc(NC(=O)Cc2cccc(NC(=O)C3CCN(C(=O)C4CCCC4)CC3)c2)cc1)C1CCCC1,.,-4,.,.,.,.,.
CCn1c(SCC(=O)Nc2ccc(C(C)=O)cc2)nc2c([nH]c3ccccc32)c1=O,10,-5,0,39*,-8,-6,3
O=C(NCc1ccc(F)cc1)c1ccc2c(c1)S(=O)(=O)c1ccccc1C2=O,.,-9,4,1,.,.,.
CN(CC(=O)Nc1ccc(F)cc1)C(=O)COC(=O)/C=C/c1ccccc1[N+](=O)[O-],.,-10,.,.,.,.,.
COC(=O)c1cccc(S(=O)(=O)N2CCC(NC(=O)Nc3cccc(F)c3)CC2)c1,-10,2,-15,36*,-6,61*,-2
O=C(Nc1cccc(-c2cnc3ccccc3n2)c1)c1ccccc1,2,-5,9,40*,5,7,-3
CN(CC(=O)Nc1ccc(F)cc1)C(=O)COC(=O)c1cc(S(=O)(=O)N(C)C)ccc1N1CCCC1,.,-3,-1,-3,.,.,.
Cc1ccc(C(=O)O)cc1NS(=O)(=O)c1ccc2ccccc2c1,11,-15,11,-2,2,.,.
COc1ccc(N2CSC3=C(C#N)C(c4cc(OC)ccc4OC)CC(=O)N3C2)c(OC)c1 (stereo not drawn),28,-2,-2,-14,4,.,.
O=C(CNCc1cccs1)Nc1ccc(OC(F)(F)F)cc1,-24,-15,-11,-16,-4,.,.
CCN(CC)S(=O)(=O)c1ccc(C(=O)NN(C)C2=NS(=O)(=O)c3ccccc32)cc1,16,-2,1,36*,-8,2,-11
c1ccc(-c2csc(-c3ccc(-c4csnn4)cc3)n2)cc1,9,20,2,57*,7,46*,11
O=C(Nc1nnc(SCc2c(Cl)cccc2Cl)s1)c1ccc2ncsc2c1,-7,0,3,-4,30,.,.
COc1ccc(N2CCN(S(=O)(=O)c3cc4c(cc3C)NC(=O)CO4)CC2)cc1,0,15,-46,33*,-5,18,1
SMILES,HCV NS3 hel inh,ZTA DNA inh,HCV core dimer,EBNA-1 inh,SUMO HTRF inh,EBNA-1 inh conf,ZTA counter trip
O=C(OCCN1C(=O)c2ccccc2C1=O)c1ccccc1,4,19,1,46*,-2,-12,6
CCOC(=O)c1c(C)[nH]c(C)c1S(=O)(=O)NCCN1CCN(c2ccccc2F)CC1,-4,17,-1,-2,-6,.,.
Cc1ccc(NC(=O)CSc2ccc(-c3ccccn3)nn2)cc1F,-93,1,1,36*,-24,53*,7
Cc1ccc2c(c1)[nH]c1c(=O)n(Cc3ccco3)cnc12,5,15,0,70*,23,37*,0
COc1ccc(CCN(C)C(=O)CN2C(=O)NC3(CCCc4ccccc43)C2=O)cc1OC (stereo not drawn),.,-11,-7,-12,.,.,.
O=C(COC(=O)c1cc(Cl)ccc1Cl)Nc1ccc2[nH]c(=O)[nH]c2c1,.,-7,-3,85*,.,28*,3
CCOC(=O)N/N=C(/C)c1ccc([N+](=O)[O-])o1,5,-1,-1,36*,-6,7,5
CCN(C(=O)COC(=O)c1nc(Cl)ccc1Cl)C1CCS(=O)(=O)C1 (stereo not drawn),.,5,4,4,.,.,.
Cc1ccc(NC(=O)CN2CCN(S(=O)(=O)c3ccc(F)cc3)CC2)cc1C,.,-2,.,.,.,.,.
C=CCNC(=S)Nc1c(C(=O)OC)[nH]c2cc(OC)ccc12,5,15,5,29*,4,7,1
CCOC1(OCC)N=C(N)C2(C#N)C(c3cccc(OC)c3OC)C12C#N (stereo not drawn),5,-2,-5,3,38,.,.
O=C(Cc1ccc(NC2=NC3CS(=O)(=O)CC3S2)cc1)NCc1ccccc1Cl (stereo not drawn),8,-11,-11,-15,17,.,.
CO/C([O-])=N/c1c[n+](-c2ccc(Cl)cc2)no1,1,7,1,39*,4,-6,-6
COc1ccc(Nc2nnc(SCC(=O)c3cc4ccccc4o3)s2)cc1,25,-7,4,44*,17,37*,2
Cc1cccc(OCc2nnc(SCC(=O)Nc3cc(C)on3)n2C)c1,-3,-4,-3,31*,22,8,14
CC(=O)C1=C(O)C(=O)N(Cc2ccccc2)C1c1cccc([N+](=O)[O-])c1 (stereo not drawn),10,-26,-8,1,-12,.,.
COC(=O)c1cc(NC(=O)C2CCCN(S(=O)(=O)c3c(C)n[nH]c3C)C2)cc(C(=O)OC)c1 (stereo not drawn),-13,-9,-1,28*,7,18,0
CCc1ccccc1N(C)S(=O)(=O)c1ccc(-c2cc(C)no2)s1,-15,-8,-6,-2,-7,.,.

# Source: PubChem BioAssay
